Measured values reported in ChEMBL document CHEMBL1914406, “Inhibitory effect of novel 5-O-acyl juglones on mammalian DNA polymerase activity, cancer cell growth and inflammatory response” (Bioorg Med Chem, 2011).
Calls of active or inactive are those of the source. The rule behind the calls is not given here.

Columns and labels:
[1] = Inhibition of cauliflower DNA polymerase alpha using poly(dA)/oligo(dT)18 (A/T = 2/1) and dTTP as the DNA template-primer and nucleotide substrate after 60 mins; design: species or system Brassica oleracea var. botrytis
Method in brief: (§1)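 Compound in DMSO, sonicated 30 s. Premixed 0 °C, 10 min with enzyme (0.05 units) in 50 mM Tris-HCl pH 7.5, 1 mM DTT, 50% glycerol, 0.1 mM EDTA, then added to standard reaction mixture. Template-primers: poly(dA)/oligo(dT)18 (2/1) for pols, oligo(dT)18 for TdT, poly(rA)/oligo(dT)18 for HIV-1 RT, with [3H]dTTP. 60 min at 37 °C (Taq 74 °C). Activity relative to no-inhibitor control; mean ± SE of three experiments.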

DNA polymerase lambda = DNA polymerase lambda (Homo sapiens, UniProt Q9UGP5); experiment: Inhibition of His-tagged human DNA polymerase lambda using poly(dA)/oligo(dT)18 (A/T = 2/1) and dTTP as the DNA template-primer and nucleotide substrate after 60 mins; method in brief: as §1
T7 RNA polymerase = T7 RNA polymerase (Enterobacteria phage T7, UniProt P00573); experiment: Inhibition of T7 RNA polymerase using salmon sperm DNA and [3H]UTP at 25 degree C after 30 mins by liquid scintillation counting; design: species or system Escherichia phage T7
T7 RNA polymerase, sequence (P00573 whole entry): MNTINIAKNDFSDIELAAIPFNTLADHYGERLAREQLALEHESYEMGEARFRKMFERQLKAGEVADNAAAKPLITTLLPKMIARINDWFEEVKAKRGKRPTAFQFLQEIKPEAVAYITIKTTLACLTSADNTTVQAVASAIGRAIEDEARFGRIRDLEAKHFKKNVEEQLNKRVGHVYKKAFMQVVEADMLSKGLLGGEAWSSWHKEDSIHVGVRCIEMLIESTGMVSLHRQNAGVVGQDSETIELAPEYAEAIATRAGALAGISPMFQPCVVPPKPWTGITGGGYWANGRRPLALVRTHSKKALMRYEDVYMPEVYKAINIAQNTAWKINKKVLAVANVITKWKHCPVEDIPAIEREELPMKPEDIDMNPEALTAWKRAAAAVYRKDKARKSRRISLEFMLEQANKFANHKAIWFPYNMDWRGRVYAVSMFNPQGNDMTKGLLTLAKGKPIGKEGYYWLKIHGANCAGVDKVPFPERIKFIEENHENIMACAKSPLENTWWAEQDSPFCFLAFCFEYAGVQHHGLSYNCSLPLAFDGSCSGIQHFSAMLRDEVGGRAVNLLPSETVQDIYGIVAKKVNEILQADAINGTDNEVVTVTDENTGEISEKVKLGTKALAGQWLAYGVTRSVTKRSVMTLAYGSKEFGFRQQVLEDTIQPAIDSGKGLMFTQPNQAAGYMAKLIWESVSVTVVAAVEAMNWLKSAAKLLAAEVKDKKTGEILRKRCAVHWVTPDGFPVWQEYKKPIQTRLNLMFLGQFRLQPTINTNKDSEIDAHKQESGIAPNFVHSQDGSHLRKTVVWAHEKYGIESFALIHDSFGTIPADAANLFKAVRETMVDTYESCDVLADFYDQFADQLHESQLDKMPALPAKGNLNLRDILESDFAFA

[2] = target: DNA-directed DNA/RNA polymerase mu (Homo sapiens, UniProt Q9NP87); experiment: Inhibition of His-tagged human DNA polymerase mu using poly(dA)/oligo(dT)18 (A/T = 2/1) and dTTP as the DNA template-primer and nucleotide substrate after 60 mins; method in brief: as §1
DNA-directed DNA/RNA polymerase mu, sequence (Q9NP87 whole entry): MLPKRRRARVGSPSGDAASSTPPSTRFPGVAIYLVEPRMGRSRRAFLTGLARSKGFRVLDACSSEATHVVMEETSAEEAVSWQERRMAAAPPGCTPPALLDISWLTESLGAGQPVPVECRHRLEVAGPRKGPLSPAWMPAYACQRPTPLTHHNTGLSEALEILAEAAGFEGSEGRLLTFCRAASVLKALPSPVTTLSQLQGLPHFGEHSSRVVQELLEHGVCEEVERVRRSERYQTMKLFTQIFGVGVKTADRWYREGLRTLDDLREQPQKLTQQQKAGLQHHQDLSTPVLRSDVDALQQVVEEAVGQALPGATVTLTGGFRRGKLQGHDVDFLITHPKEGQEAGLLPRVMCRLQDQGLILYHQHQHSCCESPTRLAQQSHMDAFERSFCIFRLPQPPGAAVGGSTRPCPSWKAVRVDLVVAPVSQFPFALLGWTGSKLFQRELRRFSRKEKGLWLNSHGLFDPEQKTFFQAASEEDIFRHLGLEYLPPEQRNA

[3] = target: T1, DNA polymerase lambda (Homo sapiens) (UniProt Q9UGP5); experiment: Inhibition of recombinant His-tagged human DNA polymerase lambda using bovine deoxyribonuclease 1-treated DNA and dNTP as the DNA template-primer and nucleotide substrate at 10 uM after 60 mins
T1 sequence (whole entry): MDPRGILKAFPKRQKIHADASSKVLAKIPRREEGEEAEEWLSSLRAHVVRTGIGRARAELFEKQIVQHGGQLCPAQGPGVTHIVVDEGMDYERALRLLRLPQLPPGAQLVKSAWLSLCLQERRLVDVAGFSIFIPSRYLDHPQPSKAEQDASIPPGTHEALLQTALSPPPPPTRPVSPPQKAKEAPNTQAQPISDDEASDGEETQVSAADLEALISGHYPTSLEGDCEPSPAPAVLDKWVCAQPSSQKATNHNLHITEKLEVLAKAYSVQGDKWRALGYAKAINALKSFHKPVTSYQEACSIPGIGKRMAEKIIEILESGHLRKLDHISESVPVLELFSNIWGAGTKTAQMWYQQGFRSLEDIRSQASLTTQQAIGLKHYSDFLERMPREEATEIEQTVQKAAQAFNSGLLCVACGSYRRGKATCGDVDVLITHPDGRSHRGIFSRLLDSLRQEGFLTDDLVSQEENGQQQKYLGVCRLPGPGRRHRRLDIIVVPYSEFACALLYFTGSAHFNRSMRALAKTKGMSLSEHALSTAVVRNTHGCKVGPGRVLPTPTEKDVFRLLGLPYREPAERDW

Bos taurus = organism: Bos taurus; experiment: Inhibition of calf DNA polymerase alpha using bovine deoxyribonuclease 1-treated DNA and dNTP as the DNA template-primer and nucleotide substrate at 10 uM after 60 mins
Polynucleotide kinase = Polynucleotide kinase (Enterobacteria phage T4, UniProt P06855); experiment: Inhibition of T4 polynucleotide kinase using 5'-hydroxyl termini of DNA and [gamma-32ATP] after 30 mins by liquid scintillation counting; design: species or system Tequatrovirus T4
Polynucleotide kinase, sequence (P06855 whole entry, the tested form may be a part): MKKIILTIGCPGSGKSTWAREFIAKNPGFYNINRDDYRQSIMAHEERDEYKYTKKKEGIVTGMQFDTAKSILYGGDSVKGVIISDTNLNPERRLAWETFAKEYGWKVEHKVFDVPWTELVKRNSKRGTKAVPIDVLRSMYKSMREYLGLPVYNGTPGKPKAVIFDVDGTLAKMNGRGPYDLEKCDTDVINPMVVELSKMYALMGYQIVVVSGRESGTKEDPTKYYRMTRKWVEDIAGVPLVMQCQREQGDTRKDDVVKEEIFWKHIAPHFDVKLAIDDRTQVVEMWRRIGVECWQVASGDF

DNA polymerase kappa = DNA polymerase kappa (Homo sapiens, UniProt Q9UBT6); experiment: Inhibition of C-terminal His6-tagged human DNA polymerase kappa (amino acids 1 to 560) using poly(dA)/oligo(dT)18 (A/T = 2/1) and dTTP as the DNA template-primer and nucleotide substrate after 60 mins; method in brief: as §1
[4] = Inhibition of Escherichia coli DNA polymerase 1 Klenow fragment using poly(dA)/oligo(dT)18 (A/T = 2/1) and dTTP as the DNA template-primer and nucleotide substrate after 60 mins; method in brief: as §1
RAW264.7 = experiment: Cytotoxicity against mouse RAW264.7 cells at 5 uM; type: cell-based; conditions: raw264.7, 5 µM
Nucleic Acid = experiment: Binding affinity to DNA assessed as thermal transition of DNA relative to control; type: nucleic-acid assay
[5] = target: Inosine-5'-monophosphate dehydrogenase 2 (Mus musculus, UniProt P24547); experiment: Inhibition of mouse IMP dehydrogenase type 2
Inosine-5'-monophosphate dehydrogenase 2, sequence (P24547 whole entry): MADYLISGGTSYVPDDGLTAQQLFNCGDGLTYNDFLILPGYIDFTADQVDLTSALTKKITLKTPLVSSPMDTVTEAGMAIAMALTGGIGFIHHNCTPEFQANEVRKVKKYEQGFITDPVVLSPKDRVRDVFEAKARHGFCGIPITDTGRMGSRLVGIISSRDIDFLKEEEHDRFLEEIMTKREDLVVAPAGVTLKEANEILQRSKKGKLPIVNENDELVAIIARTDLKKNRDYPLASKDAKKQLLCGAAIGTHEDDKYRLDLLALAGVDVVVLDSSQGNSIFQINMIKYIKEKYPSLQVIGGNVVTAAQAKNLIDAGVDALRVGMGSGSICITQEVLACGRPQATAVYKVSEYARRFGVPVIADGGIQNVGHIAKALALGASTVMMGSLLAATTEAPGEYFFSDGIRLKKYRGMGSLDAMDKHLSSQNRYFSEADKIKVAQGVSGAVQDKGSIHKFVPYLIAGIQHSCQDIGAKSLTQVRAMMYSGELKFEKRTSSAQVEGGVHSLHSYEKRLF
Method in brief: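 Calf primase of pol α and mouse IMP dehydrogenase type II measured by standard assays per manufacturer's specifications. Activity relative to no-compound control (100%).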

[6] = target: T2, DNA polymerase kappa (Homo sapiens) (UniProt Q9UBT6); experiment: Inhibition of C-terminal His6-tagged human DNA polymerase kappa (amino acids 1 to 560) using poly(dA)/oligo(dT)18 (A/T = 2/1) and dTTP as the DNA template-primer and nucleotide substrate at 10 uM after 60 mins
T2 sequence (whole entry): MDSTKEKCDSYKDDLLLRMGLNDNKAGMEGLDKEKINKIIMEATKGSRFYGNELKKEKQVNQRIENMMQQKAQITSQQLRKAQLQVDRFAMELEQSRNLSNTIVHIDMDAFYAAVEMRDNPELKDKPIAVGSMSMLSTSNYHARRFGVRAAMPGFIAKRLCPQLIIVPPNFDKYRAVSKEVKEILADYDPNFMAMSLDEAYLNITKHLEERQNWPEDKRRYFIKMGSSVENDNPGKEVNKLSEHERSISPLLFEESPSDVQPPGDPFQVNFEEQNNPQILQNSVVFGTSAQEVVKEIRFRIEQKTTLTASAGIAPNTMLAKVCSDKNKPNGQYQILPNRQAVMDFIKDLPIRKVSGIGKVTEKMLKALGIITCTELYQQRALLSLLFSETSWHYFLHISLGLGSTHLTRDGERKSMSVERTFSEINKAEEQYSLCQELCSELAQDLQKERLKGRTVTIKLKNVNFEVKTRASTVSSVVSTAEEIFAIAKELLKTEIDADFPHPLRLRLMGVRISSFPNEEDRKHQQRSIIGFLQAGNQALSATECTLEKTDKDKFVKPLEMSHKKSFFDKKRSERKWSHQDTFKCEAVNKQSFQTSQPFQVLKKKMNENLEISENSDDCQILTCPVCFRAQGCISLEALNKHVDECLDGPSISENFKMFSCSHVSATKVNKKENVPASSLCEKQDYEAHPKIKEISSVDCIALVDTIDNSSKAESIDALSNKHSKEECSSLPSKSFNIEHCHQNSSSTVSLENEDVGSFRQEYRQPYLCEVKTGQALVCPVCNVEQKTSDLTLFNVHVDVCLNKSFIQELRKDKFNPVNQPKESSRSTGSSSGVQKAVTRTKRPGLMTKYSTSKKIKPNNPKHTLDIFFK

[7] = Inhibition of rice DNA polymerase lambda using poly(dA)/oligo(dT)18 (A/T = 2/1) and dTTP as the DNA template-primer and nucleotide substrate after 60 mins; design: species or system Oryza sativa; method in brief: as §1
[8] = target: DNA polymerase I, thermostable (Thermus aquaticus, UniProt P19821); experiment: Inhibition of Taq polymerase using poly(dA)/oligo(dT)18 (A/T = 2/1) and dTTP as the DNA template-primer and nucleotide substrate at 74 degree C after 60 mins; method in brief: as §1
DNA polymerase I, thermostable, sequence (P19821 whole entry): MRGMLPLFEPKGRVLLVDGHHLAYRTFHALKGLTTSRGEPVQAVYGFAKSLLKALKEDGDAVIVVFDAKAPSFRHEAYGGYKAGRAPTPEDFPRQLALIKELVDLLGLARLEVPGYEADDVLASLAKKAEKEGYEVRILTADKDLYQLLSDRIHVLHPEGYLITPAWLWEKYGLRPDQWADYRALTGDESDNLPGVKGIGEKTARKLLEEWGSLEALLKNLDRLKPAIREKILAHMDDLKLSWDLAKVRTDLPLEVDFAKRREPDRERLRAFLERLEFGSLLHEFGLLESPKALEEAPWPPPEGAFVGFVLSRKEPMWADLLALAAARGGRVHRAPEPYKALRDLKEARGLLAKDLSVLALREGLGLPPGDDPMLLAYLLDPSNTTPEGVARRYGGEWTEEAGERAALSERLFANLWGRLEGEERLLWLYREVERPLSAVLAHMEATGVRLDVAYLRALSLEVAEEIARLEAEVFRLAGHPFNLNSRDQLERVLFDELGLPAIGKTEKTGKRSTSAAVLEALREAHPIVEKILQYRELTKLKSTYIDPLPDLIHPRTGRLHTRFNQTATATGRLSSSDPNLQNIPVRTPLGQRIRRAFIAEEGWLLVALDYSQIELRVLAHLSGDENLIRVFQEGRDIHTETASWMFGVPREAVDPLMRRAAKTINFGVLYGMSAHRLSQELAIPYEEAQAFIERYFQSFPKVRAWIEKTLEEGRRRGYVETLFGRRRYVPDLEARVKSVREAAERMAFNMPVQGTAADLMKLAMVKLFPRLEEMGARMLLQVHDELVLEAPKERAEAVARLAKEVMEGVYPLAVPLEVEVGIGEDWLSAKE

Structure (SMILES)	IC50 [1] [µM]	IC50 (DNA polymerase lambda) [µM]	IC50 (T7 RNA polymerase) [µM]	IC50 [2] [µM]	inhibition [3]	inhibition (Bos taurus)	IC50 (Polynucleotide kinase) [µM]	IC50 (DNA polymerase kappa) [µM]	IC50 [4] [µM]	Activity (RAW264.7)	Activity (Nucleic Acid)	IC50 [5] [µM]	inhibition [6]	IC50 [7] [µM]	IC50 [8] [µM]
CCCCCCCCCCCC(=O)Oc1cccc2c1C(=O)C=CC2=O	> 100	7	> 100	7.9	Active	Active	> 100	6.8	> 100	Non-toxic	inactive	> 100	Active	> 100	> 100
CCCCCCCC/C=C\CCCCCCCC(=O)Oc1cccc2c1C(=O)C=CC2=O	> 200	10.2	> 100	10.8	Active	Active	> 100	8.1	> 100	Non-toxic	inactive	> 100	Active	> 200	> 100
